These results are taken from PMC3220761 (ACS chemical biology, 2011).

Data set [1] has as its target T1, α/β1 20S proteasome complex (Salinispora tropica, UniProt A4X744).
T1 sequence (A4X744 54-279): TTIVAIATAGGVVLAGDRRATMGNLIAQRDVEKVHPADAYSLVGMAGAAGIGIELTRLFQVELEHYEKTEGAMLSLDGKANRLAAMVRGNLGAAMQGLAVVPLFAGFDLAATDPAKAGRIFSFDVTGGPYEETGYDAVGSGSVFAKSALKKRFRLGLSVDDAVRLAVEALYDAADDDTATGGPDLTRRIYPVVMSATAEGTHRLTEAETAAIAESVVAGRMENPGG
T1 sequence (A4X745 1-260 partner): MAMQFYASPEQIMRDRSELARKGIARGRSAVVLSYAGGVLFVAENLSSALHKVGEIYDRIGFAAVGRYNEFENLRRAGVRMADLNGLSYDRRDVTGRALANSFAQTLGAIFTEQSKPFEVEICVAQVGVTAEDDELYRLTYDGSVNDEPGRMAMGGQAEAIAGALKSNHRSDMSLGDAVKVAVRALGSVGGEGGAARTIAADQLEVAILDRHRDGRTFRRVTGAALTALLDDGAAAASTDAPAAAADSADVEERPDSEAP
The data set can be described thus: Proteasome inhibition. It is filed as biochemical.

Data set [2] has as its target T2, α/SalI 20S proteasome complex (Salinispora tropica, UniProt A4X3P0).
T2 sequence (A4X3P0 49-282): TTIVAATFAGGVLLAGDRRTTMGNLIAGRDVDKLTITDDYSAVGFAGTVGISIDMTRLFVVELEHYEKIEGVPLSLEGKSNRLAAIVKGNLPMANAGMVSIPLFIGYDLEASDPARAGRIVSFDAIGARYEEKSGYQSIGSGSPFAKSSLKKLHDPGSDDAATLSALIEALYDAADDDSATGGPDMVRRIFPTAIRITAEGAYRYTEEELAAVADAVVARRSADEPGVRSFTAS
T2 sequence (A4X745 1-260 partner): T1 sequence (A4X745 1-260 partner)
The data set can be described thus: Proteasome inhibition. It is filed as biochemical. The settings on record: for fold increase in IC50 with the α/SalI complex in comparison to the α/β1 complex (resistance): α/SalI versus α/β1.

For data set [3], the target named is T3, α/SalI F45M proteasome complex (Salinispora tropica, UniProt A4X3P0, F93M).
T3 sequence (A4X3P0 49-282 F93M): T2 sequence (A4X3P0 49-282)
T3 sequence (A4X745 1-260 partner): T1 sequence (A4X745 1-260 partner)
The data set can be described thus: Proteasome inhibition. It is filed as biochemical.

Data set [4] has as its target T2, α/SalI 20S proteasome complex. The data set can be described thus: Time-dependence of inhibition, α/SalI. It is filed as biochemical. The settings on record: 0.5–100 μM inhibitor, Z-VKM-amc, 3.5 h, 30 °C. The procedure, abridged: (§1)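 Purified S. tropica α/β1 or α/SalI complex (His6-α, E. coli-expressed) in 50 mM Tris-HCl pH 8.0. Test compound (0.5–100 μM final) and 40 μM Z-VKM-amc were pre-warmed to 30 °C. Pre-warmed enzyme was added to 20 μg ml−1 (27 nM) final. Fluorescence (ex 355/em 460 nm) was read every minute for 3.5 h at a constant 30 °C.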

Data set [5] concerns the target T4, α/β1 M45F/A49V proteasome complex (Salinispora tropica, UniProt A4X744, A102V/M98F).
T4 sequence (A4X744 54-279 M98F/A102V): T1 sequence (A4X744 54-279)
T4 sequence (A4X745 1-260 partner): T1 sequence (A4X745 1-260 partner)
The data set can be described thus: Proteasome inhibition. The data set is classed as biochemical.

The target in data set [6] is T5, α/β1 M45F proteasome complex (Salinispora tropica, UniProt A4X744, M98F).
T5 sequence (A4X744 54-279 M98F): T1 sequence (A4X744 54-279)
T5 sequence (A4X745 1-260 partner): T1 sequence (A4X745 1-260 partner)
The data set can be described thus: Proteasome inhibition. It is filed as biochemical.

For data set [7], the target named is T2, α/SalI 20S proteasome complex. The data set can be described thus: Irreversibility of inhibition. The data set is classed as biochemical. Particulars: 250 μM inhibitor for 1.5 h at 30 °C, Z-VKM-amc. The procedure, abridged: (§2)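 Recombinant S. tropica proteasome (His6-tagged α coexpressed with untagged β1 or SalI in E. coli BL21(DE3); Ni-NTA then size-exclusion purified). Enzyme at 20 μg ml−1 in 50 mM Tris-HCl pH 8.0 was held with 250 μM test compound or matching DMSO, 1.5 h, 30 °C. It was buffer-exchanged three times on 30 kDa cutoff filters, then added to 40 μM Z-VKM-amc. Fluorescence (ex 355/em 460 nm) was read every minute for 3 h at 30 °C.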

Data set [8] concerns the target T6, α/β1 A49V proteasome complex (Salinispora tropica, UniProt A4X744, A102V).
T6 sequence (A4X744 54-279 A102V): T1 sequence (A4X744 54-279)
T6 sequence (A4X745 1-260 partner): T1 sequence (A4X745 1-260 partner)
As to the kind of experiment: Proteasome inhibition. It is filed as biochemical.

Data set [9] addresses T1, α/β1 20S proteasome complex. The data set can be described thus: Time-dependence of inhibition, α/β1. It is filed as biochemical. The settings on record: 0.5–100 μM inhibitor, Z-VKM-amc, 3.5 h, 30 °C. A digest of the protocol:
as §1

Data set [10] has the same target. The data set can be described thus: Irreversibility of inhibition. It is filed as biochemical. The settings on record: 250 μM inhibitor for 1.5 h at 30 °C, Z-VKM-amc. The procedure, abridged:
as §2

The data set “native gel or EMSA” concerns the molecule itself. As to the kind of experiment: native gel or EMSA. Background: A gel shift assay detects complexes by their altered migration in electrophoresis.
[11] abbreviates: IC50, α/SalI complex, substrate Z-VKM-amc 40 μM, mean ± SD, N = 3.

“And” between values parts separate entries of the source, which are not always exact repeats. Identical values can stand only once. Like-named read-outs stand apart in the source and are kept apart here.

For the molecule `C[C@@]12OC(=O)[C@]1([C@@H](O)C1CCC1)NC(=O)[C@@H]2CCCl` [Salinosporamide X3, salinosporamide X3], the IC50 in data set [1] and in data set [2] was greater than 250 µM throughout.

For `CC(C)C[C@H](NC(=O)[C@H](Cc1ccccc1)NC(=O)c1cnccn1)B(O)O` [Bortezomib, bortezomib, reference compound], in [2] (setting [11]), the IC50 (usually the concentration needed to halve the response being measured) was 42.7 ± 3.4 µM. The “fold increase in IC50 with the α/SalI complex in comparison to the α/β1 complex (resistance)” value (“fold increase in IC50” for short) in data set [2] was found to be 13 fold.

Turning to `CC(C)[C@H](O)[C@@]12NC(=O)[C@H](CCCl)[C@]1(C)OC2=O` [Antiprotealide, antiprotealide], the IC50 in [1] was 104 ± 7.2 µM; in [2], greater than 250 µM.

The molecule `CC[C@H]1C(=O)N[C@@]2([C@@H](O)[C@@H]3C=CCCC3)C(=O)O[C@@]12C` [Salinosporamide B, salinosporamide B] registered an IC50 in data set [2] (setting [11]) of 139 ± 27.3 µM. Further, the “fold increase in IC50” value in data set [2] is on record as 7 fold.

Take `C[C@@]12OC(=O)[C@]1([C@@H](O)[C@@H]1C=CCCC1)NC(=O)[C@@H]2CCCl` [Salinosporamide A, salinosporamide A]: the 50% inhibitory concentration (IC50) turned out to be 45.5 ± 2.3 µM in data set [3]; 15.3 ± 2.2 µM in data set [5]; 1.2 ± 0.1 µM in data set [6]; 52 ± 3.5 µM in data set [2] (IC50, α/SalI complex, substrate Suc-LLVY-amc 40 μM, mean ± SD, N = 3); 36.8 ± 2.4 µM in [2] (setting [11]); 13.6 ± 2.2 µM in [8]. Besides, the time-dependence of inhibition result in data set [4] and in [9] was “time-dependent inhibition” in each case. The “fold increase in IC50” value in data set [2] is 16–30 fold and 30 fold. Further, the “recovery of proteolytic activity after buffer exchange to remove inhibitor” value in data set [7] and in data set [10] was “no recovery of proteolytic activity” in each case. The “increase in IC50 of α/β1 A49V mutant” value in [8] (α/β1 A49V versus wild-type α/β1, Z-VKM-amc) was “greater than a ten-fold increase”.

Consider `CCC[C@H](O)[C@@]12NC(=O)[C@H](CCCl)[C@]1(C)OC2=O` [Salinosporamide X5, salinosporamide X5], for which the IC50 in data set [1] and in data set [2] was greater than 250 µM in each case.

In the case of `C[C@@]12OC(=O)[C@]1([C@@H](O)[C@@H]1C=CCC1)NC(=O)[C@@H]2CCCl` [Salinosporamide X7, salinosporamide X7], the IC50 in [1] was 3.6 ± 0.2 µM; in data set [2], greater than 250 µM.

B1: Salinispora tropica CNB-440 20S proteasome β-subunit β1 (Strop_2244) (natural protein, UniProt A4X744 54-279, looked up)
chain: T1 sequence (A4X744 54-279)
For the molecule B1, the binding result in “native gel or EMSA” is reported as “binds”.

B2: Salinispora tropica CNB-440 20S proteasome α-subunit (Strop_2245) (natural protein, UniProt A4X745 1-260, looked up)
chain: T1 sequence (A4X745 1-260 partner)
As to B2, the binding result in the data set “native gel or EMSA” is listed as “binds”.

B3: SalI, proteasome β-subunit of the salinosporamide biosynthetic gene cluster (Strop_1015) (natural protein, Salinispora tropica CNB-440, UniProt A4X3P0 49-282, looked up)
chain: T2 sequence (A4X3P0 49-282)
Turning to B3, the binding result in “native gel or EMSA” is on record as “binds”.
